In one test the test system is liver stage P. berghei. The test can be described thus: P. berghei liver stage assay in HepG2 cells. Format: cell-based. As to conditions: Plasmodium berghei, HepG2, 45 h, read-out: IC50 liver stage P. berghei. The gist of the method: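 Luciferase-expressing P. berghei ANKA sporozoites (4,000, from mosquito salivary glands) infect 12,000 HepG2 cells with or without test compound; final DMSO 0.3%. Parasite growth is read by luciferase luminescence 45 h post-infection. Results are mean ± SD, and experiments were repeated 2-3 times.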

In another test the target is pfNDH2 (Plasmodium falciparum, UniProt Q8I302). The test can be described thus: pfNDH2 enzyme activity assay. Format: biochemical.
A further test concerns P. falciparum Dd2 strain. The test is described as follows: P. falciparum Dd2 growth inhibition. Format: cell-based. The conditions noted are these: Plasmodium falciparum, DD2, read-out: EC50 growth Dd2.
Test [1] concerns Dd2-scDHOD parasite strain. The test is described as follows: Transgenic Dd2-scDHOD growth inhibition. Format: cell-based. As to conditions: Plasmodium falciparum, DD2, read-out: EC50 growth Dd2-scDHOD.
The next test has as its target T1, pfDHOD (Plasmodium falciparum, UniProt Q08210).
T1 sequence (Q08210 24-569): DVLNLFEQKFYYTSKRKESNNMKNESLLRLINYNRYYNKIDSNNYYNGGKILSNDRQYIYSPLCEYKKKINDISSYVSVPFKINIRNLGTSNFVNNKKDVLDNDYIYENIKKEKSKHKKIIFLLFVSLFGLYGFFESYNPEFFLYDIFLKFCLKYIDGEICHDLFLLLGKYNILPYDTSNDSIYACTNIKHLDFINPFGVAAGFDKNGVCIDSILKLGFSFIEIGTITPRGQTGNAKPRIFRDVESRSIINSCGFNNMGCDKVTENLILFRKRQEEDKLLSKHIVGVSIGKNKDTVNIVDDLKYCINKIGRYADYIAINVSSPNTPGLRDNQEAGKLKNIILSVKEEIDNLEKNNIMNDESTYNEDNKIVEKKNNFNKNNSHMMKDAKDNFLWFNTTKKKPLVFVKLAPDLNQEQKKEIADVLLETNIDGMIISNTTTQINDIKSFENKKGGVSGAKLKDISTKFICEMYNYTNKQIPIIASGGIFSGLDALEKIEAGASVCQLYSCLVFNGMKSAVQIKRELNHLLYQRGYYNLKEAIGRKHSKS
The test is described as follows: pfDHOD chromogen. The format is biochemical. In outline: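 DCIP reduction assay in 384-well format. Test compound in serial dilution; reaction started by adding pfDHOD and run for 10 min at 25 °C. Read-out A600.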

For another test, the target named is hsCYT bc1 (Homo sapiens, UniProt P00156). The test can be described thus: Cytochrome c reductase activity, human. The format is biochemical. The gist of the method: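 Mitochondria from HEK293 cells pelleted at 400 g for 10 min, disrupted by N2 cavitation, then debris spin, 10,000 g pellet and 1–2 M sucrose gradient. Mitochondria (40 ug/ml) in 250 mM sucrose, 50 mM KH2PO4, 0.2 mM EDTA, 1 mM NaN3, 2.5 mM KCN with 50 uM cytochrome c. Started with 25 uM decylubiquinol; cytochrome c reduction read at 550 nm over the first 60 s.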

Another test relates to P. falciparum 3D7 strain. The test can be described thus: P. falciparum 3D7 growth inhibition. The conditions noted are these: Plasmodium falciparum, 3D7, read-out: EC50 growth 3D7. The format is cell-based.

The IC50 is the concentration needed to halve the response being measured. In general, EC50 refers to the concentration giving half of the maximal effect.

A value given as a limit tells only on which side of the number the result lay.

As for `O=C1C(O)=C([C@H]2CC[C@H](c3ccc(Cl)cc3)CC2)C(=O)c2ccccc21` [atovaquone], the 50% inhibitory concentration (IC50) in the test on liver stage P. berghei is 0.3 nM; against pfNDH2, more than 20000 nM; on pfDHOD it was more than 20000 nM; on hsCYT bc1, 350 ± 12 nM. The results for the EC50 (with P. falciparum Dd2 strain; in test [1]; in the test on P. falciparum 3D7 strain) were 1 nM, more than 5000 nM and 1 nM, respectively.
